Experimental data taken from ChEMBL document CHEMBL2062453, “Lead optimization through VLAK protocol: new annelated pyrrolo-pyrimidine derivatives as antitumor agents” (2012).

How the values were obtained:
Format in all cases: functional
CCRF-CEM = test: Cytotoxicity against human CCRF-CEM cells assessed as cell growth at 10 uM after 48 hrs by SRB assay relative to control; conditions: read-out: Activity
Summary of the method: (§1)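 NCI primary screen of about 60 human tumour lines. Cells inoculated and preincubated, then a single test concentration added and cultures incubated 48 h. Result given as percent growth (G%) of treated versus untreated control cells.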

HL-60(TB) = test: Cytotoxicity against human HL-60(TB) cells assessed as cell growth at 10 uM after 48 hrs by SRB assay relative to control; conditions: HL-60, 48 h, read-out: Activity
K562 = test: Cytotoxicity against human K562 cells assessed as cell growth at 10 uM after 48 hrs by SRB assay relative to control; conditions: K562, 48 h, read-out: Activity; summary of the method: as §1
RPMI-8226 = test: Cytotoxicity against human RPMI8226 cells assessed as cell growth at 10 uM after 48 hrs by SRB assay relative to control; conditions: RPMI-8226, 48 h, read-out: Activity
HOP-62 = test: Cytotoxicity against human HOP62 cells assessed as cell growth at 10 uM after 48 hrs by SRB assay relative to control; conditions: HOP-62, 48 h, read-out: Activity; summary of the method: as §1
HOP-92 = test: Cytotoxicity against human HOP92 cells assessed as cell growth at 10 uM after 48 hrs by SRB assay relative to control; conditions: HOP-92, 48 h, read-out: Activity; summary of the method: as §1
NCI-H23 = test: Cytotoxicity against human NCI-H23 cells assessed as cell growth at 10 uM after 48 hrs by SRB assay relative to control; conditions: NCI-H23, 48 h, read-out: Activity
NCI-H522 = test: Cytotoxicity against human NCI-H522 cells assessed as cell growth at 10 uM after 48 hrs by SRB assay relative to control; conditions: NCI-H522, 48 h, read-out: Activity
COLO 205 = test: Cytotoxicity against human COLO205 cells assessed as cell growth at 10 uM after 48 hrs by SRB assay relative to control; conditions: COLO 205, 48 h, read-out: Activity; summary of the method: as §1
HT-29 = test: Cytotoxicity against human HT-29 cells assessed as cell growth at 10 uM after 48 hrs by SRB assay relative to control; conditions: HT-29, 48 h, read-out: Activity; summary of the method: as §1
SW-620 = test: Cytotoxicity against human SW620 cells assessed as cell growth at 10 uM after 48 hrs by SRB assay relative to control; conditions: SW-620, 48 h, read-out: Activity
Summary of the method: (§2)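 NCI single-dose primary screen across about 60 human tumour lines. Each line was inoculated and preincubated on microtiter plates, then exposed to one concentration of agent for 48 h. Growth is reported as percent growth (G%) of treated cells versus untreated control cells.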

SNB-19 = test: Cytotoxicity against human SNB19 cells assessed as cell growth at 10 uM after 48 hrs by SRB assay relative to control; conditions: SNB-19, 48 h, read-out: Activity
Malme-3M = test: Cytotoxicity against human MALME-3M cells assessed as cell growth at 10 uM after 48 hrs by SRB assay relative to control; conditions: read-out: Activity; summary of the method: as §1
M14 = test: Cytotoxicity against human M14 cells assessed as cell growth at 10 uM after 48 hrs by SRB assay relative to control; conditions: M14, 48 h, read-out: Activity; summary of the method: as §1
MDA-MB-435 = test: Cytotoxicity against human MDA-MB-435 cells assessed as cell growth at 10 uM after 48 hrs by SRB assay relative to control; conditions: MDA-MB-435, 48 h, read-out: Activity
SK-MEL-5 = test: Cytotoxicity against human SK-MEL-5 cells assessed as cell growth at 10 uM after 48 hrs by SRB assay relative to control; conditions: SK-MEL-5, 48 h, read-out: Activity
UACC-257 = test: Cytotoxicity against human UACC257 cells assessed as cell growth at 10 uM after 48 hrs by SRB assay relative to control; conditions: UACC-257, 48 h, read-out: Activity; summary of the method: as §2
UACC-62 = test: Cytotoxicity against human UACC62 cells assessed as cell growth at 10 uM after 48 hrs by SRB assay relative to control; conditions: UACC-62, 48 h, read-out: Activity; summary of the method: as §2
IGROV-1 = test: Cytotoxicity against human IGROV1 cells assessed as cell growth at 10 uM after 48 hrs by SRB assay relative to control; conditions: IGROV-1, 48 h, read-out: Activity; summary of the method: as §1
OVCAR-3 = test: Cytotoxicity against human OVCAR3 cells assessed as cell growth at 10 uM after 48 hrs by SRB assay relative to control; conditions: OVCAR-3, 48 h, read-out: Activity
OVCAR-8 = test: Cytotoxicity against human OVCAR8 cells assessed as cell growth at 10 uM after 48 hrs by SRB assay relative to control; conditions: OVCAR-8, 48 h, read-out: Activity
786-0 = test: Cytotoxicity against human 786-0 cells assessed as cell growth at 10 uM after 48 hrs by SRB assay relative to control; conditions: 786-0, 48 h, read-out: Activity; summary of the method: as §1
CAKI-1 = test: Cytotoxicity against human Caki1 cells assessed as cell growth at 10 uM after 48 hrs by SRB assay relative to control; conditions: CAKI-1, 48 h, read-out: Activity; summary of the method: as §1
SN12C = test: Cytotoxicity against human SN12C cells assessed as cell growth at 10 uM after 48 hrs by SRB assay relative to control; conditions: read-out: Activity
Hs-578T = test: Cytotoxicity against human Hs578T cells assessed as cell growth at 10 uM after 48 hrs by SRB assay relative to control; conditions: read-out: Activity; summary of the method: as §1
BT-549 = test: Cytotoxicity against human BT549 cells assessed as cell growth at 10 uM after 48 hrs by SRB assay relative to control; conditions: BT-549, 48 h, read-out: Activity; summary of the method: as §1
T47D = test: Cytotoxicity against human T47D cells assessed as cell growth at 10 uM after 48 hrs by SRB assay relative to control; conditions: read-out: Activity; summary of the method: as §2

| Compound | growth at 10 µM (CCRF-CEM) | growth at 10 µM (HL-60(TB)) | growth at 10 µM (K562) | growth at 10 µM (RPMI-8226) | growth at 10 µM (HOP-62) | growth at 10 µM (NCI-H23) | growth at 10 µM (NCI-H522) | growth at 10 µM (COLO 205) | growth at 10 µM (HT-29) | growth at 10 µM (SW-620) | growth at 10 µM (SNB-19) | growth at 10 µM (Malme-3M) | growth at 10 µM (M14) | growth at 10 µM (MDA-MB-435) | growth at 10 µM (SK-MEL-5) | growth at 10 µM (UACC-257) | growth at 10 µM (UACC-62) | growth at 10 µM (IGROV-1) | growth at 10 µM (OVCAR-3) | growth at 10 µM (OVCAR-8) | other results |
| --- | --- | --- | --- | --- | --- | --- | --- | --- | --- | --- | --- | --- | --- | --- | --- | --- | --- | --- | --- | --- | --- |
| CSC1=Nc2c(c(C)c(-c3ccccc3)n2CCCC(=O)O)C2=NC(=O)CN12 | 102% | 83% | 99% | 88% | 88% | 105% | 84% | 153% | 97% | 94% | 104% | 133% | 104% | 107% | 97% | 99% | 95% | 88% | 109% | 98% | growth at 10 µM (HOP-92): 95%; growth at 10 µM (786-0): 102%; growth at 10 µM (CAKI-1): 70%; growth at 10 µM (SN12C): 105%; growth at 10 µM (Hs-578T): 106%; growth at 10 µM (BT-549): 94%; growth at 10 µM (T47D): 106% |
| COC(=O)C(Cc1cnc[nH]1)NC(=O)CCCn1c(C)c(C)c2c1N=C(SC)N1CC(=O)N=C21 (stereo unspecified) | 105% | 92% | 97% | 100% | 103% | 109% | 90% | 118% | 96% | 98% | 94% | 108% | 106% | 102% | 98% | 107% | 109% | 95% | 121% | 103% | growth at 10 µM (HOP-92): 92%; growth at 10 µM (786-0): 104%; growth at 10 µM (CAKI-1): 102%; growth at 10 µM (SN12C): 107%; growth at 10 µM (Hs-578T): 107%; growth at 10 µM (BT-549): 107%; growth at 10 µM (T47D): 104% |
| CSC1=Nc2c(c(C)c(C)n2CCCC(=O)NCCc2cnc[nH]2)C2=NC(=O)CN12 | 104% | 100% | 100% | 87% | 109% | 103% | 83% | 132% | 95% | 104% | 102% | 109% | 102% | 116% | 101% | 114% | 100% | 94% | 165% | 108% | growth at 10 µM (HOP-92): 91%; growth at 10 µM (786-0): 110%; growth at 10 µM (CAKI-1): 111%; growth at 10 µM (SN12C): 100%; growth at 10 µM (Hs-578T): 117%; growth at 10 µM (BT-549): 120%; growth at 10 µM (T47D): 101% |
| CSC1=Nc2c(c(C)c(-c3ccccc3)n2CCCN2CCN(C)CC2)C2=NC(=O)CN12 | 86% | 91% | 93% | 66% | 89% | 94% | 85% | 91% | 98% | 101% | 96% | 125% | 100% | 105% | 91% | 100% | 87% | 92% | 96% | 93% | growth at 10 µM (786-0): 98%; growth at 10 µM (CAKI-1): 92%; growth at 10 µM (SN12C): 96%; growth at 10 µM (Hs-578T): 75%; growth at 10 µM (T47D): 80% |
